According to ChEMBL document CHEMBL2417519, “Structure-activity relationships for ketamine esters as short-acting anaesthetics” (Bioorg Med Chem, 2013):

Tests used:
Format in all cases: functional
Rattus norvegicus [1] = assay: Anesthetic effect in iv dosed Sprague-Dawley rat assessed as time required to walk
How it was run: (§1)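 Adult female Sprague-Dawley rats (~350–450 g), restrained, tail marginal vein cannulated; drug at 10 mg/ml given by continuous iv infusion, initially 20 mg/kg/min until pedal withdrawal reflex score PWR = 1, then 6.7 mg/kg/min titrated up-and-down to keep dorsal recumbency and PWR = 1 to 10 min before cessation. Three rats per study, each its own ketamine control; randomised order, ≥1 h recovery between experiments.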

Rattus norvegicus [2] = assay: Anesthetic effect in iv dosed Sprague-Dawley rat assessed as duration of recovery of righting reflex; how it was run: as §1
Rattus norvegicus [3] = assay: Analgesic effect in iv dosed Sprague-Dawley rat assessed as dose required to cause pedal withdrawal reflex; how it was run: as §1
Rattus norvegicus [4] = assay: Anesthetic effect in iv dosed Sprague-Dawley rat assessed as duration of loss of righting reflex; how it was run: as §1
Rattus norvegicus [5] = assay: Analgesic effect in iv dosed Sprague-Dawley rat assessed as time required to cause pedal withdrawal reflex; how it was run: as §1
Rattus norvegicus [6] = assay: Anesthetic effect in iv dosed Sprague-Dawley rat assessed as dose required to cause loss of righting reflex; how it was run: as §1

| SMILES | Time (Rattus norvegicus [1]) | Time (Rattus norvegicus [2]) | Activity (Rattus norvegicus [3]) | Time (Rattus norvegicus [4]) | Time (Rattus norvegicus [5]) | Activity (Rattus norvegicus [6]) |
| --- | --- | --- | --- | --- | --- | --- |
| CC(C)OC(=O)CCN[C@@]1(c2ccccc2Cl)CCCCC1=O.Cl | 900 s | 0 s | 82 mg/kg | 170 s | 190 s | 71 mg/kg |
| CCOC(=O)CCCCNC1(c2ccccc2Cl)CCCCC1=O.Cl (racemic) | 112 s |  | 57 mg/kg | 97 s |  | 34 mg/kg |
| CC(C)OC(=O)CCN[C@]1(c2ccccc2Cl)CCCCC1=O.Cl |  | 15 s | 84 mg/kg |  |  | 74 mg/kg |
| CCOC(=O)CCNC1(c2ccccc2Cl)CCCCC1=O.Cl (racemic) |  |  | 55 mg/kg |  |  | 48 mg/kg |
| CNC1(c2ccccc2Cl)CCCCC1=O (racemic) [KETAMINE] | 900 s | 480 s | 21 mg/kg | 51 s | 60 s | 17 mg/kg |
| CCCOC(=O)CCCCNC1(c2ccccc2Cl)CCCCC1=O.Cl (racemic) | 90 s | 45 s | 83 mg/kg | 271 s | 277 s | 82 mg/kg |
| CCCOC(=O)CCCNC1(c2ccccc2Cl)CCCCC1=O.Cl (racemic) | 65 s | 10 s | 209 mg/kg | 329 s | 558 s | 137 mg/kg |
| CCOC(=O)CCCN(C)C1(c2ccccc2Cl)CCCCC1=O.Cl (racemic) | 0 s | 0 s |  | 600 s | 600 s |  |
| CN(C)[C@]1(c2ccccc2Cl)CCCCC1=O.Cl | 1215 s | 880 s | 35 mg/kg | 94 s | 103 s | 32 mg/kg |
| CCOC(=O)CCN(C)C1(c2ccccc2Cl)CCCCC1=O (racemic) | 0 s | 0 s | 99 mg/kg | 280 s | 290 s | 95 mg/kg |
| CC(C)OC(=O)CCCCNC1(c2ccccc2Cl)CCCCC1=O.Cl (racemic) | 320 s | 180 s | 38 mg/kg |  |  | 38 mg/kg |
| CCOC(=O)CCN[C@]1(c2ccccc2Cl)CCCCC1=O.Cl | 80 s | 62 s | 62 mg/kg | 171 s | 185 s | 59 mg/kg |
| CC(C)OC(=O)CCNC1(c2ccccc2Cl)CCCCC1=O.Cl (racemic) |  | 83 s | 37 mg/kg |  |  | 33 mg/kg |
| COC(=O)CCCCN(C)C1(c2ccccc2Cl)CCCCC1=O (racemic) |  | 0 s |  | 420 s |  |  |
| CC(C)OC(=O)CCCNC1(c2ccccc2Cl)CCCCC1=O.Cl (racemic) | 110 s | 37 s | 66 mg/kg |  |  | 42 mg/kg |
| CCOC(=O)CCCNC1(c2ccccc2Cl)CCCCC1=O.Cl (racemic) | 170 s | 95 s | 44 mg/kg | 70 s |  | 24 mg/kg |
| CN(C)C1(c2ccccc2Cl)CCCCC1=O.Cl (racemic) | 1740 s | 1500 s | 43 mg/kg | 125 s | 130 s | 43 mg/kg |
| Cl.O=C1CCCC[C@]1(NCCCO)c1ccccc1Cl | 588 s | 341 s | 34 mg/kg | 59 s | 102 s | 21 mg/kg |
| CC(=O)OCCCN[C@]1(c2ccccc2Cl)CCCCC1=O.Cl |  |  | 34 mg/kg | 81 s |  | 26 mg/kg |
| CCCOC(=O)CCNC1(c2ccccc2Cl)CCCCC1=O.Cl (racemic) | 0 s | 0 s | 136 mg/kg | 404 s | 420 s | 131 mg/kg |
